XBP1 UPR activ = activators of adaptive arm of unfolded protein response (XBP1) | actives 0.33% (n = 330,000) | CHO-XBP1 luciferase reporter, IRE1-XBP1 UPR activation, luminescence; percent of tunicamycin response, DMSO as zero | AID 463104 | activation, % at 20 µM;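 active means versus positive control, 20 µM dose yields 30% or more activation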;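 further: 100% = tunicamycin at 10 µg/mL and 0% = DMSO only wells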
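assay system = CHO-XBP1 luciferase reporter cells | amount = 1000 cells/well | buffer or medium = F12 plus 10% FBS | compound dosing = single point, 20 µM final compound, 1% DMSO | incubation = 16-18 h cell attachment at 37 °C, then 6 h compound exposure | detection = Steady-Glo luminescence read | controls = tunicamycin 10 µg/mL and vehicle-only wells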
CHOP inh = blocks CHOP induction under ER stress | CHO-K1 CHOP-promoter luciferase, tunicamycin-induced, 15-18 h | inhibition, % at 10 µM | actives 3.8% (n = 220,000);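 active means compounds that reduced the stress-induced luciferase reporter signal by more than about 70% of percent inhibition, limit read from the data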;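 further: 0% = tunicamycin plus vehicle and 100% = wells without tunicamycin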
CHOP UPR activ = apoptotic UPR (CHOP) activation; CHO-CHOP luciferase reporter, luminescence; percent of tunicamycin response over DMSO baseline; activation, % at 10 µM; actives 0.34% (n = 330,000); AID 449763;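 active means at 10 µM dose, activation of 40% or more, normalized to positive control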;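 further: 100% = tunicamycin at 10 µg/mL and 0% = DMSO alone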
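Evaluation: % reporter activation, DMSO baseline versus tunicamycin full activation; System: CHO-CHOP luciferase reporter cell line; Input: 500 cells/well; Incubation: 6 h compound treatment, 37 °C; Measured by: Steady-Glo luciferase luminescence; Dosing: one dose, 10 µM in 0.5% DMSO; Buffer or medium: F12 medium, 10% FBS; Benchmarks: positive tunicamycin 10 µg/mL, negative DMSO alone.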
Tb MetRS inh = blocks T. brucei methionyl-tRNA synthetase activity; purified T. brucei MetRS, ATP depletion, Kinase-Glo luminescence; inhibition, % at 11.9 µM; AID 624268; actives 0.4% (n = 360,000);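 active means inhibition above a per-plate cutoff of the control wells' mean inhibition plus 3 SD, cut at about 5.5% in these data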;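 further: 0% = DMSO wells median and 100% = median of wells with control inhibitor compound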
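Material – parasite MetRS enzyme · Medium – HEPES-MgCl2-KCl buffer plus DTT, spermine, BSA, pyrophosphatase · Reagent – ATP, methionine and E. coli bulk tRNA substrates · Times – 15 min enzyme-compound preincubation, 2 h reaction, 10 min detection, 25 °C · Measured by – luminescence of leftover ATP · Evaluation – percent inhibition relative to median high and low control wells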
V-ATPase pH = alters yeast V-ATPase proton transport; S. cerevisiae, pHLuorin cytosolic pH fluorescence; response, % at 10 µM; actives 0.37% (n = 350,000); in the data active means response mostly above about 7.3%, no sharp cut-off; inactive means mostly below about 5.4%; further: actives read high
CHOP inh conf = confirmation of CHOP induction inhibitors; CHO-CHOP promoter luciferase reporter, tunicamycin-induced, luminescence; shares compounds with CHOP inh; actives 45% (n = 2,100); AID 504437; inhibition, % at 10 µM;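 active means mean of three repeat readings of reporter signal inhibition above a set limit, cut at about 70% in these data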;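 further: 0% = tunicamycin plus vehicle and 100% = wells lacking tunicamycin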
UPR CHOP confirm = confirmation of apoptotic unfolded protein response (CHOP) activators. shares compounds with CHOP UPR activ. CHO-CHOP cells, CHOP-luciferase reporter luminescence; percent of tunicamycin response, DMSO as zero. activation, % at 10 µM. actives 64% (n = 1,000). AID 463112; in the data active means activation above about 33%;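 further: 0% = DMSO wells and 100% = tunicamycin 10 µg/mL wells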
XBP1 UPR conf = adaptive UPR (XBP1) activation, confirmed | CHO-XBP1 IRE1-XBP1 luciferase reporter, luminescence | shares compounds with XBP1 UPR activ | actives 63% (n = 1,000) | activation, % at 20 µM;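 active means reporter signal at least 30% of the positive control's activation in two or more of four replicate wells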;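 further: plate controls were DMSO negative control for no effect and tunicamycin 10 µg/mL positive control for full effect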
V-ATPase pH SP = regulators of yeast V-ATPase proton transport. shares compounds with V-ATPase pH. S. cerevisiae pHLuorin cytosolic pH. response, % at 10 µM. actives 2% (n = 980); in the data active means response above about 24%;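 further: plate controls were vehicle wells for no effect and positive control wells for full effect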
TbMetRS confirm = confirmation of Trypanosoma brucei MetRS inhibitors; shares compounds with Tb MetRS inh; T. brucei MetRS enzyme, luminescence (ATP depletion); inhibition, % at 11.9 µM; actives 93% (n = 1,400); AID 624412; in the data active means inhibition above about 7%
Jurkat tox = counter-screen for T. brucei MetRS inhibitors: Jurkat cell cytotoxicity; shares compounds with Tb MetRS inh; Jurkat cells viability, ATP luminescence; inhibition, % at 8.3 µM; actives 12% (n = 1,400); in the data active means inhibition above about 15%;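 further: 0% = vehicle and 100% = reference inhibitor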
TbMetRS FP orth = T. brucei MetRS inhibition, orthogonal assay; shares compounds with Tb MetRS inh; purified T. brucei MetRS, fluorescence polarization; inhibition, % at 11.9 µM; actives 44% (n = 1,400); in the data active means inhibition above about 17%;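 further: 0% = vehicle wells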
* hit, by the source's call. The sample as a whole holds a higher share of hits than the screen did.

How did Cc1ccc2c(c1)sc1nncn12 do in these assays?
Tb MetRS inh: 0; V-ATPase pH: 1

Results for Cc1nn(Cc2c(Cl)cccc2Cl)c(C)c1NC(=O)c1cn(-c2ccccc2)nc1-c1ccccc1 ?
XBP1 UPR activ: 78*; CHOP inh: 109*; CHOP UPR activ: 146*; Tb MetRS inh: 0; V-ATPase pH: 1; CHOP inh conf: 106*; UPR CHOP confirm: 76*; XBP1 UPR conf: 85*

How did CCOc1ccc(-c2nnc(SCC(=O)Nc3ccc4c(c3)c3ccccc3n4CC)n2N)cc1 do in these assays?
XBP1 UPR activ: 216*; CHOP inh: 98*; CHOP UPR activ: 116*; Tb MetRS inh: -1; V-ATPase pH: -1; CHOP inh conf: 39; UPR CHOP confirm: 47*; XBP1 UPR conf: 191*

What do the screens show for `COc1cc([N+](=O)[O-])cc(/C=N/NC(=O)c2ccc(NC(=O)c3ccc(C)cc3)cc2)c1O`?
XBP1 UPR activ: 38*; CHOP inh: 105*; CHOP UPR activ: 49*; Tb MetRS inh: 0; V-ATPase pH: -3; CHOP inh conf: 49; UPR CHOP confirm: 64*; XBP1 UPR conf: 44*

Results for O=S1(=O)C=C(Sc2nnc(-c3ccccc3)o2)c2ccccc21 ?
XBP1 UPR activ: -6; CHOP UPR activ: -11; Tb MetRS inh: -1; V-ATPase pH: 17*; CHOP inh conf: 125*; V-ATPase pH SP: 26*

How did COc1cc(NC(=O)c2ccco2)c(C(=O)OCC(=O)c2c[nH]c3ccccc23)cc1OC do in these assays?
XBP1 UPR activ: 131*; CHOP inh: 107*; CHOP UPR activ: 0; Tb MetRS inh: 0; V-ATPase pH: 2; CHOP inh conf: 42; XBP1 UPR conf: 152*

What do the screens show for `Cc1nn(CC(=O)NCCCN2CCN(Cc3ccccc3)CC2)c(=O)c2cc(-c3ccccc3)nn12`?
XBP1 UPR activ: -2; CHOP UPR activ: 1; Tb MetRS inh: -1; V-ATPase pH: -4

Results for CC(C)CC(NC(=O)c1ccc(Cl)cc1)C(=O)OCC(=O)c1ccc2c(c1)NC(=O)CO2 (stereo not drawn) ?
XBP1 UPR activ: 49*; CHOP inh: 107*; CHOP UPR activ: 37; Tb MetRS inh: 1; V-ATPase pH: 6; CHOP inh conf: 74*; XBP1 UPR conf: 99*

Results for CCOC(=O)N=Nc1c2ccccc2c2nc3no[nH]c3nc12 ?
XBP1 UPR activ: -6; CHOP inh: 105*; CHOP UPR activ: -4; Tb MetRS inh: 0; V-ATPase pH: 22*; CHOP inh conf: 112*; V-ATPase pH SP: 118*

How did N#CCCN1CCN(Cc2cc(-c3ccccc3)ccc2O)CC1 do in these assays?
XBP1 UPR activ: 1; CHOP inh: 12; CHOP UPR activ: -1; Tb MetRS inh: -1; V-ATPase pH: 2

How did CC(=O)OC1(C)C=Cc2ccccc2C1=NS(=O)(=O)c1ccccc1 (stereo not drawn) do in these assays?
Tb MetRS inh: 0; V-ATPase pH: 0

What do the screens show for `O=[N+]([O-])c1ccc(N2CCN(c3ccccc3O)CC2)c(Cl)c1`?
XBP1 UPR activ: -1; CHOP inh: 96*; CHOP UPR activ: 0; Tb MetRS inh: 7.0*; V-ATPase pH: 9; CHOP inh conf: 17; TbMetRS confirm: 12*; Jurkat tox: 18*; TbMetRS FP orth: 1

What do the screens show for `CC(C)Nc1nc(NCCN2CCCC2)c2sc(-c3ccccc3)cc2n1`?
Tb MetRS inh: 0

How did CCN1CCN=C1Nc1ccccc1 do in these assays?
XBP1 UPR activ: -2; CHOP UPR activ: 0; Tb MetRS inh: 0; V-ATPase pH: 1

Results for COc1ccccc1NS(=O)(=O)c1cccc(NC(=O)Nc2cccc(Cl)c2)c1 ?
XBP1 UPR activ: 5; CHOP inh: 101*; CHOP UPR activ: 1; Tb MetRS inh: 31*; V-ATPase pH: -1; CHOP inh conf: 51; TbMetRS confirm: 41*; Jurkat tox: 7; TbMetRS FP orth: 72*

What do the screens show for `COC(=O)[C@@]12C[C@@H](CC(=O)N3CCN(C(=O)c4ccco4)CC3)C(=O)N(Cc3cccc4ccccc34)C1=CCC(C)(C)C2`?
Tb MetRS inh: -1

Results for CCc1nc(N=Nc2c(O)[nH]c3ccccc23)c2c3c(sc2n1)CCC3 ?
XBP1 UPR activ: 35*; CHOP inh: 101*; CHOP UPR activ: 94*; Tb MetRS inh: 0; V-ATPase pH: -1; CHOP inh conf: 35; UPR CHOP confirm: 76*; XBP1 UPR conf: 168*

How did CO/N=C(\Cn1ncc(N2CCCC2)c(Br)c1=O)c1ccc(Cl)cc1 do in these assays?
XBP1 UPR activ: -3; CHOP inh: 42; CHOP UPR activ: -2; Tb MetRS inh: -1; V-ATPase pH: 2

How did O=[N+]([O-])c1ccn(-c2nc(-c3cccs3)cc(C(F)(F)F)n2)n1 do in these assays?
XBP1 UPR activ: 4; CHOP inh: 14; CHOP UPR activ: 5; Tb MetRS inh: 0; V-ATPase pH: -1

What do the screens show for `CC1=NOC(=O)/C1=C\c1ccc(-c2cccc(Cl)c2)o1`?
XBP1 UPR activ: 7; CHOP inh: 102*; CHOP UPR activ: 115*; Tb MetRS inh: -1; V-ATPase pH: 11; CHOP inh conf: -52; UPR CHOP confirm: 190*

Results for O=C1c2ccccc2C(=O)N1CCc1ccccn1 ?
XBP1 UPR activ: 2; CHOP inh: -10; CHOP UPR activ: 3; Tb MetRS inh: -1; V-ATPase pH: -2

High-throughput results: PubChem BioAssay, several laboratories
